Experimental data published in publication PMC3714013 (Chemistry & biology, 2013).
Read-outs that look alike come from different tables or passages of the source. Positions of bridges follow the written chain, without caps; N, C: chain ends. No end group written: not given here.

Key:
Adult male Wistar rats = test: AgRP-induced weight gain in free-feeding rats, ICV injection; assay type: in vivo, rat
How it was run: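 Adult male Wistar rats, housed individually on a 12-12h light:dark cycle with chow. Third-ventricle cannula implanted under isoflurane, recovery ≥7 days, placement verified by a plasma glucose rise after ICV 5-thio-D-glucose. ICV pre-treatment with vehicle or test peptide, then 1 h later AgRP (0.01 nmol) or vehicle; n=8–10/group. Body weight gain followed over 5 days.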

human MC4R = human MC4R (Homo sapiens, UniProt P32245); test: Competitive; assay type: binding
How it was run: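 Intact HEK293T cells transiently transfected (calcium phosphate) with human MC4R, harvested 20 h later, in L*R binding buffer at 10,000–70,000 cells/well. […] Washed, DELFIA enhancement, time-resolved fluorescence. Three independent experiments in duplicate.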

MC1R [1] = target: T1, MC1R (Homo sapiens, UniProt Q01726); test: Competitive; assay type: binding
How it was run: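 Intact HEK 293T cells were transiently transfected with a human MC1R construct (calcium phosphate), harvested after 20 h and plated at 10,000–70,000 cells/well in binding buffer. Eu-NDP-MSH ([…]) plus 3-fold dilutions of test peptide (9.0×10−6M to 4.6×10−10M) were incubated for 2 h at 37°C. Read-out was time-resolved fluorescence. Tracer Kd came from saturation binding. Three independent experiments, in duplicate.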

MC1R [2] = target: T1, MC1R; details: cited from earlier work
[3] = test system: Melan-a cells (MC1R activation); details: ref Candille et al., 2007; cited from earlier work
MC1R [4] = target: T1, MC1R; details: read-out: MC1R Ki; ref Kiefer et al., 1998; cited from earlier work

T1 sequence (Q01726 whole entry): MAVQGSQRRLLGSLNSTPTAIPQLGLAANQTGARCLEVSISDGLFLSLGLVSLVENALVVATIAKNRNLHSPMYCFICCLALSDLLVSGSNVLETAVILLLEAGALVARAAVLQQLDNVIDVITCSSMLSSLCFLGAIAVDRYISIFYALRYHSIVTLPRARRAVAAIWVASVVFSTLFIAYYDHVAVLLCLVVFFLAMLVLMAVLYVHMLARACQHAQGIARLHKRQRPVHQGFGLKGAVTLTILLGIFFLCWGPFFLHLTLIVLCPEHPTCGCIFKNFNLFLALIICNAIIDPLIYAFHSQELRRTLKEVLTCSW
Sequence of human MC4R (P32245 whole entry): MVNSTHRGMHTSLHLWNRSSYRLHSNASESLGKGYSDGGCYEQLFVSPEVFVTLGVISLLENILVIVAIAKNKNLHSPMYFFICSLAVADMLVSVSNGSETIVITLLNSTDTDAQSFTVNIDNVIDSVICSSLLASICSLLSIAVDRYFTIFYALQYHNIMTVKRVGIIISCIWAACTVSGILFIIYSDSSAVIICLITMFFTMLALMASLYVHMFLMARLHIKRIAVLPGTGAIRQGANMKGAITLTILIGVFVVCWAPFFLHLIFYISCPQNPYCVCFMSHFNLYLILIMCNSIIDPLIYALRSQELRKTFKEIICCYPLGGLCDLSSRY

For “Agouti-related protein (SPRRCVRLHESCLGQQVPCCDPCATCYCRFFNAFCYCRKLGTATNLCSRT; UniProt P56473 82-131, looked up) [AgRP]”, which “effect on body weight (energy balance response)” value (Adult male Wistar rats; ICV 0.01 nmol (submaximal dose)) is on record?
Its value is “increased weight gain”.

And the “effect on food intake in the first 24 hours” value (Adult male Wistar rats; ICV 0.01 nmol, data not shown)?
The value was “no detectable effect on food intake”.

Which Ki (human MC4R) does the source give for “GIINTLQKYYSRVRGGRSAVLSSLPKEEQIGKSSTRGRKSSRRKK-NH2 [Cys->Ser]” here?
The Ki was 436 nM.

What about the Ki (MC1R [1]) of the same molecule?
Its Ki is 297 nM.

With “GIINTLQKYYSRVRGGRSAV-NH2 [N-term Truncate]” as the molecule, how does the Ki (MC1R [1]) read?
Its Ki is > 5000 nM.

For Asip (from UniProt P42127), which Ki (MC1R [2]) is on record?
The Ki was 2.6 nM.

With canine β-defensin 103 [CBD103] as the molecule, how does the “effect on cAMP levels in Melan-a cells” value [3] read?
The value was “neither CBD103 ([Candille et al., 2007]) nor HBD3 (Figure S1A) stimulate or reduce cAMP levels”.

With “GIINTLQKYYCRVRGGRSAVLSSLPKEEQIGKSSTRGRKCSRRKK-NH2 (disulfide 11-40) [CysT-V]” as the molecule, how does the Ki (human MC4R) read?
Its Ki is 206 nM.

What about the Ki (MC1R [1]) of the same molecule?
Its Ki is 243 nM.

B1: RFF→AFF mutation in Asip: Asip mutant with RFF motif changed to AFF, literature value (protein)
chain: HLALEETLGDDRSLRSNSSMNSLDFSSVSIVALNKKSKKISRKEAEKRKRSSKKKASMKKVARPPPPSPCVATRDSCKPPAPACCDPCASCQCAFFGSACTCRVLNPNC
Which Ki (MC1R [4]) does the source give for B1 here?
Its Ki is > 1900 nM.
